Reference: ChEMBL document CHEMBL1123459, “Synthesis and dopaminergic binding of 2-aryldopamine analogues: phenethylamines, 3-benzazepines, and 9-(aminomethyl)fluorenes” (J Med Chem, 1986)

Columns and labels:
D(1A) dopamine receptor [1] = target: T1, D(1A) dopamine receptor (Rattus norvegicus, UniProt P18901); test: Displacement of [3H]fenoldopam from Dopamine receptor D1 of rat striatum membranes; format: cell membranes, Membrane
[2] = target: D(2) dopamine receptor (Bos taurus) (UniProt P20288); test: Compound was tested for inhibition of [3H]spiroperidol binding against Dopamine receptor D2 at 10e-5 M; IA= Inactive
Sequence of D(2) dopamine receptor (Bos taurus) (P20288 whole entry): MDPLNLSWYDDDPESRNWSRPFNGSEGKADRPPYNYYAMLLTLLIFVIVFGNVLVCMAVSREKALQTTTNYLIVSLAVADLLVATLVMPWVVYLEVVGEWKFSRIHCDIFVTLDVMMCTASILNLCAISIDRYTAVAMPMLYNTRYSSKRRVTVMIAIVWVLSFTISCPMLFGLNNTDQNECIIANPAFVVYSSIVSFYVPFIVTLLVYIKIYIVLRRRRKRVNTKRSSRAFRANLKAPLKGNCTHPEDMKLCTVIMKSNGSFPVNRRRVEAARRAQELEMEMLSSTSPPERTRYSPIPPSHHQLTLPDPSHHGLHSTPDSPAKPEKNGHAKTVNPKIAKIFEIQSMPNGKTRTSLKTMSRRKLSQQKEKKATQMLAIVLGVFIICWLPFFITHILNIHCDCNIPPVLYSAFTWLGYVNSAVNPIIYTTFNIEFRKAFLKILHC

[3] = target: D(2) dopamine receptor (Bos taurus) (UniProt P20288); test: Compound was tested for inhibition of [3H]spiroperidol binding against Dopamine receptor D2 at 10e-5 M
D(1A) dopamine receptor [4] = target: T1, D(1A) dopamine receptor; test: Compound was tested for binding affinity against dDopamine receptor D1 using [3H]fenoldopam as a radioligand
D(2) dopamine receptor = D(2) dopamine receptor (Bos taurus, UniProt P20288); test: Compound was tested for inhibition of [3H]spiroperidol binding against Dopamine receptor D2
Sequence of D(2) dopamine receptor (P20288 whole entry): as above
In short: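 Washed bovine anterior pituitary membranes (500 μg protein) incubated 20 min at 37 °C with 0.2–0.3 nM [3H]spiroperidol in Tris-HCl pH 7.4, MgSO4, 2 mM EDTA, 0.1% ascorbate.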

T1 sequence (P18901 whole entry): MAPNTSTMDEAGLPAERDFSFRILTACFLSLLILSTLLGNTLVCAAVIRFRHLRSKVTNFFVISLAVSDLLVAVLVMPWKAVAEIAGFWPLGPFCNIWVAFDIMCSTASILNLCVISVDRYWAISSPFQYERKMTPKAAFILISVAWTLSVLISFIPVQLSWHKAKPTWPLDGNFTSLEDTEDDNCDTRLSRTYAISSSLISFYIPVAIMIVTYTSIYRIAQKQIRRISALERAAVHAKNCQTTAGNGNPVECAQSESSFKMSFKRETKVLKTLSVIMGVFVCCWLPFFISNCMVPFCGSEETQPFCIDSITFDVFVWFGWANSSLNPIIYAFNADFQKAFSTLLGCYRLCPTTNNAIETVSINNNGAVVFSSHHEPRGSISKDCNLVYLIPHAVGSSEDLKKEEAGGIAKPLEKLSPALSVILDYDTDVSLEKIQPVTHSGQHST

Compound | Ki (D(1A) dopamine receptor [1]) [nM] | inhibition [2] [%] | inhibition [3] [%] | Ki (D(1A) dopamine receptor [4]) [nM] | Ki (D(2) dopamine receptor) [nM]
Oc1ccc(-c2c(O)c(O)c(Cl)c3c2CCNCC3)cc1 | 1630 | < 20 | – | – | –
Oc1c(O)c(-c2ccccc2)c2c(c1Cl)CCNCC2 | 700 | – | 27 | – | –
Oc1cc2c(cc1O)CCNCC2 | – | – | – | 970 | –
NCCc1ccc(O)c(O)c1-c1ccc(O)cc1 | 1650 | < 20 | – | – | –
NCCc1ccc(O)c(O)c1-c1ccccc1 | 1500 | < 20 | – | – | –
NCC1c2cc(O)ccc2-c2c1ccc(O)c2O (stereo unspecified) | 43 | – | – | – | 5740
NCC1c2ccccc2-c2c1ccc(O)c2O (stereo unspecified) | 380 | – | 20 | – | –
CCCN(CCC)CCc1ccc(O)c(O)c1-c1ccccc1 | 1940 | – | 29 | – | –
Oc1cc2c(c(-c3ccccc3)c1O)CCNCC2 | 1790 | < 20 | – | – | –
CCCN(CCC)CCc1ccc(O)c(O)c1-c1ccc(O)cc1 | 1740 | – | – | – | 1800
Oc1ccc(-c2c(O)c(O)cc3c2CCNCC3)cc1 | > 3000 | < 20 | – | – | –
